Hits are enriched below; roughly 1.2% of the tested compounds scored in any of these assays.
CHO-K1 Ca ag: nonselective activator or artifact in parental CHO-K1 cells | AID 602248 | Fluo-8 calcium fluorescence; scaled to maximal ATP response, vehicle zero | activation, % at 3 µM | actives 0.48% (n = 360,000); in the data active = activation above about 15%;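 also: untransfected CHO-K1 host cells lacking M1 receptor as counterscreen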
TRPN1 ag: zebrafish TRPN1 (NompC) channel agonism; HEK293 zebrafish TRPN1-YFP, Fluo-8 calcium fluorescence; 100% = response to 87 µM carbachol; activation, % at 3 µM; actives 0.18% (n = 220,000);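 active = activation above its plate's cutoff, the mean activation of test wells on that plate plus 3 SD, cut at about 19% in these data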;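 also: 0% = DMSO alone and 100% = 87 µM carbachol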
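Assay system: Zebrafish TRPN1-YFP in HEK293 cells | Incubation: Dye loading 1 h at 37 °C, then 30 min room temperature | Measured by: Kinetic Fluo-8 fluorescence, ex 470-495, em 515-575 nm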
TRPML3 agonist: agonists of human TRPML3 channel; Q8TDD5; HEK293 TRPML3-YFP, Fluo-8 calcium fluorescence; 100% = the carbachol control signal; activation, % at 3 µM; actives 0.29% (n = 220,000);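 active = activation above its plate's cutoff, the mean activation of the plate's test wells plus 3 SD, cut at about 12% in these data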;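 also: 0% = DMSO only wells and 100% = carbachol wells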
Target sequence (Q8TDD5 whole entry, looked up): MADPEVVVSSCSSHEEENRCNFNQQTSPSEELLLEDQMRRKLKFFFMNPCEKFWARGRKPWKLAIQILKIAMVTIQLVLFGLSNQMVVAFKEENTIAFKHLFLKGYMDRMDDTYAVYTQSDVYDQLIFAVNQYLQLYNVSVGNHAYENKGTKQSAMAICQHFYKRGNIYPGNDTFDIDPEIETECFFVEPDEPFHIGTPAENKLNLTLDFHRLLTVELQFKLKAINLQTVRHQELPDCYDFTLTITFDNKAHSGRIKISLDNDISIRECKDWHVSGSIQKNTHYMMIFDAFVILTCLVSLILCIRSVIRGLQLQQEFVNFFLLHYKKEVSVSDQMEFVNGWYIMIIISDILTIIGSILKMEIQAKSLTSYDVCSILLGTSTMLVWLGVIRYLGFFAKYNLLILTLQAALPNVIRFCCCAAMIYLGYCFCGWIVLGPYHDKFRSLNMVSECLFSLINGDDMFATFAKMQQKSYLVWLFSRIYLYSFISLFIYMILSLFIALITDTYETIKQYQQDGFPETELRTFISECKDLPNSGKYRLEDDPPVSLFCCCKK
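Test system: HEK293 cells stably carrying human TRPML3-YFP; Doses: single dose, 3 µM final nominal compound, 0.3% DMSO final; Schedule: dye loading 1 h 37 °C then 30 min ambient, 125 s read; Technique: Fluo-8 calcium fluorescence; Benchmarks: high control carbachol 87 µM, low control DMSO.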
CHO-K1 Ca antag: counter-screen for M1 antagonists: effect in parental CHO-K1 cells. ATP-induced calcium, Fluo-8 fluorescence. inhibition, % at 3 µM. actives 0.6% (n = 360,000);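 active = inhibition above a per-plate cutoff, the plate's mean sample inhibition plus 3 SD, cut at about 24% in these data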;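 also: 0% = DMSO plus EC80 ATP and 100% = DMSO alone without ATP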
M1 PAM parental: nonselective activator or artifact in parental CHO-K1 calcium assay. actives 0.02% (n = 360,000). activation, % at 3 µM. ATP EC20, Fluo-8 calcium fluorescence; 0% at ATP EC20, 100% at ATP max;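 active = activation above the run cutoff, the mean activation of all test compounds plus 3 SD, cut at about 40% in these data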;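 also: peak over basal fluorescence ratio in a 140 s read after ATP addition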
Starred values were filed as active, the others as inactive.

For Cc1c(/C=C/C(=O)c2ccccc2)cnn1C the results were CHO-K1 Ca ag 16*, TRPN1 ag 0, TRPML3 agonist 0, CHO-K1 Ca antag -1 and M1 PAM parental 8.
`COc1cccc2cc(C(=O)NCc3ccccc3Br)c(=O)oc12` gave CHO-K1 Ca ag 0, CHO-K1 Ca antag -1 and M1 PAM parental 12.
For O=C(O)c1cccc(S(=O)(=O)Nc2ccc(-c3ccccc3)cc2)c1 the results were CHO-K1 Ca ag 1, CHO-K1 Ca antag -8 and M1 PAM parental 10.
Screening Cc1cc(C)c(C(=O)CSc2n[nH]c(-c3ccncc3)n2)c(C)c1 returned CHO-K1 Ca ag 18*, TRPN1 ag 2, TRPML3 agonist 0, CHO-K1 Ca antag 8 and M1 PAM parental 1.
O=C(c1cc2nc(-c3ccccc3)cc(-c3ccccc3)n2n1)N1CCCC1 was read as CHO-K1 Ca ag 16*, TRPN1 ag 4, TRPML3 agonist 0, CHO-K1 Ca antag 2 and M1 PAM parental 18.
Screening S=C(NCCC(c1ccccc1)c1ccccc1)Nc1cccc(Cl)c1 returned CHO-K1 Ca ag 6, TRPN1 ag 1, TRPML3 agonist 1, CHO-K1 Ca antag 26* and M1 PAM parental -4.
For O=C(O)c1ccc(COc2ccc(CO)cc2Cl)cc1 the results were CHO-K1 Ca ag 0, TRPN1 ag -2, TRPML3 agonist 0, CHO-K1 Ca antag -13 and M1 PAM parental 17.
For COc1ccc(CNS(=O)(=O)c2ccc3c(c2)N(C(C)=O)CC(C)S3)cc1 (centres undefined) the results were CHO-K1 Ca ag 17*, CHO-K1 Ca antag 8 and M1 PAM parental -15.
Screening COc1cc(CN2C[C@@H](CO)O[C@@H](n3cnc4c(NC(C)C)ncnc43)C2)cc(OC)c1OC returned CHO-K1 Ca ag 0, CHO-K1 Ca antag -5 and M1 PAM parental 0.
For COc1ccc(NC(=O)c2cccc(N3C(=O)C4C5C=CC(C5)C4C3=O)c2)c(OC)c1 (centres undefined) the results were CHO-K1 Ca ag 2, CHO-K1 Ca antag -12 and M1 PAM parental 4.
For COc1ccc(CN(C)C(=O)C2CCN(C(=O)Nc3ccccc3)CC2)cc1 the results were CHO-K1 Ca ag 1, CHO-K1 Ca antag 26* and M1 PAM parental -27.
COc1ccc(C(=O)NNC(=S)NC(=O)c2ccco2)cc1 was read as CHO-K1 Ca ag 7, TRPN1 ag 1, TRPML3 agonist 7, CHO-K1 Ca antag -4 and M1 PAM parental 8.
For COCCNc1nc(-c2ccccc2CO)c2sc(-c3ccccc3)cc2n1 the results were CHO-K1 Ca ag 0, CHO-K1 Ca antag 0 and M1 PAM parental 2.
CCN(CC)S(=O)(=O)c1cccc(NC(=O)CNc2cccc(S(=O)(=O)N3CCCC3)c2)c1 was read as CHO-K1 Ca ag 6, CHO-K1 Ca antag 32* and M1 PAM parental -17.
Screening Cc1nnc(OCc2nc3ccccc3n2C)c2ccccc12 returned CHO-K1 Ca ag 1, TRPN1 ag 0, TRPML3 agonist 0, CHO-K1 Ca antag 25* and M1 PAM parental -9.
`COC(CNC(=O)c1ccc2c3c(onc13)-c1ccccc1C2=O)OC` gave CHO-K1 Ca ag 2, TRPN1 ag 27*, TRPML3 agonist 18*, CHO-K1 Ca antag 14 and M1 PAM parental -20.
For CCCCNC(=O)C1(C)CCN1Cc1cccc2c(OC)cc(C(=O)OCC)cc12 (centres undefined) the results were CHO-K1 Ca ag 0, CHO-K1 Ca antag -11 and M1 PAM parental 14.
`CN1OCC(S(=O)(=O)c2ccccc2)C1c1ccccc1` (centres undefined) gave CHO-K1 Ca ag 0, TRPN1 ag 1, TRPML3 agonist 1, CHO-K1 Ca antag 13 and M1 PAM parental 0.
Screening Cc1ccc(C(=O)Oc2ccccc2N2CCOCC2)cc1 returned CHO-K1 Ca ag 20*, TRPN1 ag 0, TRPML3 agonist 0, CHO-K1 Ca antag -4 and M1 PAM parental 8.
Cc1cc(O)c(C=Nc2cccc(Cl)c2)c(=O)o1 was read as CHO-K1 Ca ag 2, TRPN1 ag 2, TRPML3 agonist 1, CHO-K1 Ca antag 7 and M1 PAM parental 17.
`CC1(C(=O)NCc2ccccn2)CCN1C(=O)Cc1ccc(Cl)cc1Cl` (centres undefined) gave CHO-K1 Ca ag 1, CHO-K1 Ca antag 3 and M1 PAM parental 19.
`CCOC(=O)C1CCCN(C(=O)C2c3ccccc3Oc3ccccc32)C1` (centres undefined) gave CHO-K1 Ca ag 20*, TRPN1 ag 0, TRPML3 agonist 0, CHO-K1 Ca antag 6 and M1 PAM parental 8.
Screening CC1=C(C(=O)N2CCOCC2)CC(CC(=O)NCCCN(C)C)C(=O)N1Cc1ccc(F)cc1 (centres undefined) returned CHO-K1 Ca ag 1, CHO-K1 Ca antag -14 and M1 PAM parental 17.
Screening O=C(CSc1nnc(-c2cccs2)n1-c1ccccc1)N1CCOCC1 returned CHO-K1 Ca ag 0, TRPN1 ag 0, TRPML3 agonist 0, CHO-K1 Ca antag 35* and M1 PAM parental -24.
C=CS(=O)(=O)c1ccc(Oc2ccc(S(=O)(=O)C=C)cc2)cc1 was read as CHO-K1 Ca ag 15*, TRPN1 ag 6, TRPML3 agonist 2, CHO-K1 Ca antag -4 and M1 PAM parental 9.
CCC(C)(O)c1cnc(CC(C)C)c(=O)n1O (centres undefined) was read as CHO-K1 Ca ag 0, CHO-K1 Ca antag -2 and M1 PAM parental 1.
CN(C(=O)COc1ccccc1C(=O)NCCOc1ccccc1)c1ccccc1 was read as CHO-K1 Ca ag 11, TRPN1 ag 2, TRPML3 agonist 0, CHO-K1 Ca antag 25* and M1 PAM parental 1.
Screening CC1CC2(CC(CN(C3CCCCC3)C3CCCCC3)OC2=O)C(=O)O1 (centres undefined) returned CHO-K1 Ca ag 1, CHO-K1 Ca antag -24 and M1 PAM parental 16.
`CC(=O)c1sc(N/N=C\c2ccc(Br)cc2)nc1C` gave CHO-K1 Ca ag 1, TRPN1 ag 1, TRPML3 agonist 1, CHO-K1 Ca antag -11 and M1 PAM parental 18.
For O=C(COc1ccc2ccccc2c1Br)Nc1cccnc1 the results were CHO-K1 Ca ag 8, CHO-K1 Ca antag -6 and M1 PAM parental 1.
Screening Cc1cccc(-n2[nH]c(C)c(C=Nc3ccc4[nH]c(=O)[nH]c4c3)c2=O)c1 returned CHO-K1 Ca ag 0, TRPN1 ag 3, TRPML3 agonist 0, CHO-K1 Ca antag 28* and M1 PAM parental -15.
`CC1(Cc2cccc(C#N)c2)C(=O)Nc2c(Cl)cccc21` (centres undefined) gave CHO-K1 Ca ag 2, CHO-K1 Ca antag -21 and M1 PAM parental 25.

Compound activity from PubChem BioAssay.
